Experiments:
FRα = details: O4 replaced by an amino group; cited from earlier work
human FRα = human FRα (Homo sapiens, UniProt P15328); assay: saturation radioligand-binding assay with [^3H]-folic acid, wild-type FRα–Fc; details: fully glycosylated FRα–Fc
[1] = system: FRα Y175, K136 and R106 alanine mutants; assay: saturation radioligand-binding assay, FRα Y175, K136 and R106 mutants; set-up: species or system human; details: mutations of Y175, K136 and R106 (bond lengths ≥3.1 Å)
Procedure, shortened: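 Human FRα alanine mutants made by site-directed mutagenesis, expressed as Fc fusions in transiently transfected HEK293 cells and Ni-NTA purified. 40 nM protein captured on protein G wells (25 mM Tris pH 8.0, 150 mM NaCl, 0.1% Triton X-100) for 40 min. Ligand stripped at pH 3.5 for 1 min. Then 40 min with varied [³H]-folic acid, two washes, scintillation counting. Kd by nonlinear regression, as fold versus wild type.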

reduced folate carrier = details: folate-binding affinity of reduced folate carrier; cited from earlier work

Chain of human FRα (P15328 23-234): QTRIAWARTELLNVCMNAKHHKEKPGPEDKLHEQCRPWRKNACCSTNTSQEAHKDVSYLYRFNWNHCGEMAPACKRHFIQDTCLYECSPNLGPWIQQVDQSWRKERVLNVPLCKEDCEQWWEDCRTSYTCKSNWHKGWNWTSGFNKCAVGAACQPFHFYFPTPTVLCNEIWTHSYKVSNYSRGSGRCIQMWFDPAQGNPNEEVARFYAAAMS

Structure (SMILES): CN(Cc1cnc2nc(N)nc(N)c2n1)c1ccc(C(=O)N[C@@H](CCC(=O)O)C(=O)O)cc1 [methotrexate]
- affinity for FRα compared with folic acid (FRα): reduced affinity

Structure (SMILES): Nc1nc(N)c2nc(CNc3ccc(C(=O)N[C@@H](CCC(=O)O)C(=O)O)cc3)cnc2n1 [aminopterin]
- affinity for FRα compared with folic acid (FRα): reduced affinity

Structure (SMILES): Nc1nc(=O)c2nc(CNc3ccc(C(=O)N[C@@H](CCC(=O)O)C(=O)O)cc3)cnc2[nH]1 [folic acid]
- folic acid-binding affinity compared with the deglycosylated protein (human FRα): similar
- effect of the mutation on folic acid binding [1]: little effect

Structure (SMILES): Nc1nc(=O)c2nc(CNc3ccc(C(=O)N[C@@H](CCC(=O)O)C(=O)O)cc3)cnc2[nH]1 [folate]
- Km (reduced folate carrier): 1 to 10 µM

Source: paper PMC5797940 (Nature, 2013)
